ChEMBL document CHEMBL1124270, “Quinolone antibacterial agents. Synthesis and structure-activity relationships of 8-substituted quinoline-3-carboxylic acids and 1,8-naphthyridine-3-carboxylic acids” (1988)
≈ marks a conversion by molar mass, not a printed value.

What was measured:
Type in all cases: functional
Escherichia coli [1] = assay: Minimum concentration needed to produce linear DNA at an intensity relative to oxolinic at 10 ug/mL in Escherichia coli H560 in vitro.
Procedure, shortened: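 DNA gyrase cleavage test, run as previously described: end point is the lowest drug level (µg/mL) that yields linear DNA at a band intensity matching oxolinic acid at 10 µg/mL. Values come from duplicate or triplicate experiments and are stated as accurate to ±50%.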

Escherichia coli [2] = assay: Minimum inhibitory concentration against Escherichia coli H560 in vitro.
Escherichia coli [3] = assay: Minimum inhibitory concentration against Escherichia coli vogel in vitro.
Enterobacter cloacae = assay: Minimum inhibitory concentration against Enterobacter cloacae HA 2646 in vitro.
Klebsiella pneumoniae = assay: Minimum inhibitory concentration against Klebsiella pneumoniae MGH-2 in vitro.
Mus musculus [4] = assay: In vivo potency against Escherichia coli vogel using mouse protection assay when given perorally; details: po, read-out: PD50
Mus musculus [5] = assay: In vivo potency against Escherichia coli vogel using mouse protection assay when given subcutaneously; details: sc, read-out: PD50
Staphylococcus aureus [6] = assay: In vivo potency against Staphylococcus aureus using mouse protection assay following p.o. administration.; details: po, read-out: PD50
Staphylococcus aureus [7] = assay: In vivo potency against Staphylococcus aureus using mouse protection assay following s.c. administration.; details: sc, read-out: PD50
Streptococcus pneumoniae [8] = assay: In vivo potency against Streptococcus pneumoniae using mouse protection assay following p.o. administration.; details: po, read-out: PD50
Pseudomonas aeruginosa = assay: Minimum inhibitory concentration against Pseudomonas aeruginosa UI-18 in vitro.
Providencia rettgeri = assay: Minimum inhibitory concentration against Providencia rettgeri H1771 in vitro.
Streptococcus pyogenes = assay: (§1) Minimum inhibitory concentration against Streptococcus pyogenes C203 in vitro.
Streptococcus pneumoniae [9] = assay: Minimum inhibitory concentration against Streptococcus pneumoniae SV-1 in vitro.
Staphylococcus aureus [10] = assay: Minimum inhibitory concentration against Staphylococcus aureus H228 in vitro.
Staphylococcus aureus [11] = assay: Minimum inhibitory concentration against Staphylococcus aureus UC-76 in vitro.
Enterococcus faecalis = assay: Minimum inhibitory concentration against Streptococcus faecalis MGH-2 in vitro.
Streptococcus pneumoniae [12] = assay: In vivo potency against Streptococcus pneumoniae using mouse protection assay following s.c. administration.; details: sc, read-out: PD50
Bacteria = assay: as §1
Mus musculus [13] = assay: In vivo potency against Staphylococcus aureus using mouse protection assay when given orally; details: po, read-out: PD50
Mus musculus [14] = assay: In vivo potency against Streptococcus pneumoniae using mouse protection assay when given orally; details: po, read-out: PD50

| SMILES | DNA cleavage conc (gyrase) (Escherichia coli [1]) | MIC (Escherichia coli [2]) | MIC (Escherichia coli [3]) | MIC (Enterobacter cloacae) | MIC (Klebsiella pneumoniae) | ED50 (Mus musculus [4]) | ED50 (Mus musculus [5]) | ED50 (Staphylococcus aureus [6]) | ED50 (Staphylococcus aureus [7]) | ED50 (Streptococcus pneumoniae [8]) | MIC (Pseudomonas aeruginosa) | MIC (Providencia rettgeri) | MIC (Streptococcus pyogenes) | MIC (Streptococcus pneumoniae [9]) | MIC (Staphylococcus aureus [10]) | MIC (Staphylococcus aureus [11]) | MIC (Enterococcus faecalis) | ED50 (Streptococcus pneumoniae [12]) | other results |
| --- | --- | --- | --- | --- | --- | --- | --- | --- | --- | --- | --- | --- | --- | --- | --- | --- | --- | --- | --- |
| CC(C)NCC1CCN(c2c(F)cc3c(=O)c(C(=O)O)cn(C4CC4)c3c2F)C1 (stereo unspecified) | 2.8 µg/mL | 0.05 µg/mL (≈ 0.123 µM) | 0.1 µg/mL (≈ 0.247 µM) | 0.2 µg/mL (≈ 0.493 µM) | 0.2 µg/mL (≈ 0.493 µM) | 6 mg/kg | 1 mg/kg | 42 mg/kg | 12 mg/kg | 7 mg/kg | 1.6 µg/mL (≈ 3.95 µM) | 0.4 µg/mL (≈ 0.987 µM) | 0.05 µg/mL (≈ 0.123 µM) | 0.05 µg/mL (≈ 0.123 µM) | 0.05 µg/mL (≈ 0.123 µM) | 0.013 µg/mL (≈ 0.0321 µM) | 0.025 µg/mL (≈ 0.0617 µM) | 2 mg/kg |  |
| CN(C)CC1CCN(c2nc3c(cc2F)c(=O)c(C(=O)O)cn3C2CC2)C1 (stereo unspecified) | 0.75 µg/mL | 0.05 µg/mL (≈ 0.134 µM) | 0.05 µg/mL (≈ 0.134 µM) | 0.1 µg/mL (≈ 0.267 µM) | 0.2 µg/mL (≈ 0.534 µM) | 2 mg/kg | 1 mg/kg | 31 mg/kg | 27 mg/kg | 7 mg/kg | 0.4 µg/mL (≈ 1.07 µM) | 0.8 µg/mL (≈ 2.14 µM) | 0.1 µg/mL (≈ 0.267 µM) | 0.05 µg/mL (≈ 0.134 µM) | 0.1 µg/mL (≈ 0.267 µM) | 0.05 µg/mL (≈ 0.134 µM) | 0.2 µg/mL (≈ 0.534 µM) | 7 mg/kg |  |
| O=C(O)c1cn(C2CC2)c2c(F)c(N3CCNCC3)c(F)cc2c1=O | 0.5 µg/mL | 0.025 µg/mL (≈ 0.0716 µM) | 0.1 µg/mL (≈ 0.286 µM) | 0.05 µg/mL (≈ 0.143 µM) | 0.1 µg/mL (≈ 0.286 µM) | 0.5 mg/kg | 0.3 mg/kg | 7 mg/kg | 3 mg/kg | 59 mg/kg | 0.2 µg/mL (≈ 0.573 µM) | 0.1 µg/mL (≈ 0.286 µM) | 0.8 µg/mL (≈ 2.29 µM) | 0.8 µg/mL (≈ 2.29 µM) | 0.4 µg/mL (≈ 1.15 µM) | 0.1 µg/mL (≈ 0.286 µM) | 0.4 µg/mL (≈ 1.15 µM) | 29 mg/kg |  |
| Cl.NC1CCN(c2c(F)cc3c(=O)c(C(=O)O)cn(C4CC4)c3c2F)C1 (stereo unspecified) | 0.1 µg/mL | 0.006 µg/mL | 0.013 µg/mL | 0.025 µg/mL | 0.025 µg/mL | 1 mg/kg | 0.2 mg/kg | 7 mg/kg | 3 mg/kg | 15 mg/kg | 0.1 µg/mL | 0.05 µg/mL | 0.05 µg/mL | 0.05 µg/mL | 0.05 µg/mL | 0.025 µg/mL | 0.05 µg/mL | 6 mg/kg |  |
| CNCC1CCN(c2nc3c(cc2F)c(=O)c(C(=O)O)cn3C2CC2)C1 (stereo unspecified) | 1 µg/mL | 0.05 µg/mL (≈ 0.139 µM) | 0.1 µg/mL (≈ 0.277 µM) | 0.2 µg/mL (≈ 0.555 µM) | 0.2 µg/mL (≈ 0.555 µM) | 3 mg/kg | 1 mg/kg | 3 mg/kg | 1 mg/kg | 27 mg/kg | 0.8 µg/mL (≈ 2.22 µM) | 0.4 µg/mL (≈ 1.11 µM) |  | 0.025 µg/mL (≈ 0.0694 µM) | 0.2 µg/mL (≈ 0.555 µM) | 0.025 µg/mL (≈ 0.0694 µM) | 0.2 µg/mL (≈ 0.555 µM) | 11 mg/kg | MIC (Bacteria): 0.05 µg/mL (≈ 0.139 µM) |
| NCC1CCN(c2c(F)cc3c(=O)c(C(=O)O)cn(C4CC4)c3c2F)C1 (stereo unspecified) | 0.25 µg/mL | 0.006 µg/mL (≈ 0.0165 µM) | 0.025 µg/mL (≈ 0.0688 µM) | 0.05 µg/mL (≈ 0.138 µM) | 0.05 µg/mL (≈ 0.138 µM) | 6 mg/kg |  |  |  |  | 0.2 µg/mL (≈ 0.55 µM) | 0.1 µg/mL (≈ 0.275 µM) | 0.013 µg/mL (≈ 0.0358 µM) | 0.006 µg/mL (≈ 0.0165 µM) | 0.025 µg/mL (≈ 0.0688 µM) | 0.003 µg/mL (≈ 0.00826 µM) | 0.013 µg/mL (≈ 0.0358 µM) |  | ED50 (Mus musculus [13]): 78 mg/kg; ED50 (Mus musculus [14]): 10 mg/kg |
| CCNCC1CCN(c2c(F)cc3c(=O)c(C(=O)O)cn(C4CC4)c3c2F)C1 (stereo unspecified) [PD-117558] | 0.25 µg/mL | 0.025 µg/mL (≈ 0.0639 µM) | 0.05 µg/mL (≈ 0.128 µM) | 0.1 µg/mL (≈ 0.255 µM) | 0.1 µg/mL (≈ 0.255 µM) | 4 mg/kg | 1 mg/kg | 59 mg/kg | 40 mg/kg | 3 mg/kg | 0.4 µg/mL (≈ 1.02 µM) | 0.2 µg/mL (≈ 0.511 µM) | 0.025 µg/mL (≈ 0.0639 µM) | 0.025 µg/mL (≈ 0.0639 µM) | 0.025 µg/mL (≈ 0.0639 µM) | 0.006 µg/mL (≈ 0.0153 µM) | 0.025 µg/mL (≈ 0.0639 µM) | 2 mg/kg |  |
| NC1CCN(c2nc3c(cc2F)c(=O)c(C(=O)O)cn3C2CC2)C1 (stereo unspecified) | 1 µg/mL | 0.006 µg/mL (≈ 0.0181 µM) | 0.013 µg/mL (≈ 0.0391 µM) | 0.05 µg/mL (≈ 0.15 µM) | 0.025 µg/mL (≈ 0.0752 µM) | 2 mg/kg | 0.6 mg/kg | 7 mg/kg | 3 mg/kg | 58 mg/kg | 0.05 µg/mL (≈ 0.15 µM) | 0.1 µg/mL (≈ 0.301 µM) | 0.2 µg/mL (≈ 0.602 µM) | 0.2 µg/mL (≈ 0.602 µM) | 0.2 µg/mL (≈ 0.602 µM) | 0.013 µg/mL (≈ 0.0391 µM) | 0.2 µg/mL (≈ 0.602 µM) | 33 mg/kg |  |
